Laboratory results as given in EPA's CvTdb concentration-time database.

How the values were obtained:
rat [1] = test: concentration in blood after dosing; conditions: dosed: m-xylene, 5000 ppm, dermal, duration: 4 hr, male, F344
rat [2] = test: concentration in blood after dosing
rat [3] = test: concentration in blood after dosing; conditions: dosed: m-xylene, 5000 ppm, dermal, duration: 4 hr, male, F344; remark: listed apart in the source
rat [4] = test: concentration in blood after dosing; conditions: dosed: m-xylene, 5000 ppm, dermal, duration: 4 hr, male, F344; remark: listed apart in the source
rat [5] = test: concentration in blood after dosing; conditions: dosed: m-xylene, 5000 ppm, dermal, duration: 4 hr, male, F344; remark: listed apart in the source
rat [6] = test: concentration in blood after dosing; conditions: dosed: m-xylene, 5000 ppm, dermal, duration: 4 hr, male, F344; remark: listed apart in the source
rat [7] = test: concentration in blood after dosing; negative times count back from the end of exposure; conditions: inhalation
rat [8] = test: amount in urine after dosing (umol); conditions: dosed: tert-amyl methyl ether, 38.4 ppm, inhalation, duration: 4 hr, F344 (Harlan Winkelmann)
Rat [9] = test: concentration in urine after dosing; conditions: dosed: dibromoacetic acid, 100 mg/kg, oral, Male, F344
Rat [10] = test: concentration in urine after dosing; conditions: dosed: dibromoacetic acid, oral, Male, F344
Rat [11] = test: concentration in urine after dosing; conditions: dosed: dibromoacetic acid, 100 mg/kg, oral, Male, F344; remark: listed apart in the source
Rat [12] = test: concentration in urine after dosing; conditions: dosed: dibromoacetic acid, 40 mg/kg, oral, Male, F344
Rat [13] = test: concentration in urine after dosing; conditions: dosed: dibromoacetic acid, 40 mg/kg, oral, Male, F344; remark: listed apart in the source
human [14] = test: concentration in blood after dosing; negative times count back from the end of exposure; conditions: dosed: ethylbenzene, 33 ppm, inhalation, duration: 7 hr
Procedure, shortened: (§1)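 Points were largely digitised from plot screenshots with WebPlotDigitizer or otherwise copied from tables, and they remain in the units each source reported. They come from published in vivo toxicokinetic studies and two structured collections. Sampling and analytical methods follow each source and were often not reported.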

human [15] = test: amount in urine after dosing (umol); conditions: dosed: tert-amyl methyl ether, 38.4 ppm, inhalation, duration: 4 hr
Procedure, shortened: as §1

Cc1cccc(C)c1 [m-xylene]
concentration in blood [µg/mL]
Conditions	rat [1]	rat [3]	rat [4]	rat [5]	rat [6]
0.5 h	0.154	2.86	6.02	5.38	3.96
1 h	5.86	2.95	7.02	9.47	3.79
2 h	3.84	8.16	3.45	12.1	25.6
3 h	3.76	8.02	9.5	15.9	5.95
4 h	5.03	9.03	11.4	16.7	9.94

rat [2], dosed: m-xylene, 5000 ppm, dermal, duration: 4 hr, male, F344
Conditions	concentration in blood [µg/mL]
0.5 h	0.154
1 h	4.11
2 h	4.35
3 h	8.85
4 h	10.5

c1cc2ccc3cccc4ccc(c1)c2c34 [total 14C-pyrene]
rat [7], dosed: pyrene, male, Wistar, radiolabel
Conditions	concentration in blood [mg/L]
0.2501 h, 200 mg/m^3, duration: 95 min	1.94
0.253 h, 500 mg/m^3, duration: 95 min	16.9
0.263 h, 800 mg/m^3, duration: 95 min	41
0.5176 h, 500 mg/m^3, duration: 95 min	14.7
0.5339 h, 800 mg/m^3, duration: 95 min	41
0.8638 h, 800 mg/m^3, duration: 95 min	43.5
0.87 h, 500 mg/m^3, duration: 95 min	12.4
0.875 h, 200 mg/m^3, duration: 95 min	1.19
1.216 h, 500 mg/m^3, duration: 95 min	9.07
1.222 h, 800 mg/m^3, duration: 95 min	42.7
1.227 h, 200 mg/m^3, duration: 95 min	1.02
1.722 h, 500 mg/m^3, duration: 95 min	6.76
1.724 h, 800 mg/m^3, duration: 95 min	34.6
1.733 h, 200 mg/m^3, duration: 95 min	0.99
2.225 h, 500 mg/m^3, duration: 95 min	5.3
2.235 h, 800 mg/m^3, duration: 95 min	30.3
2.245 h, 200 mg/m^3, duration: 95 min	0.837
2.901 h, 200 mg/m^3, duration: 95 min	0.773
2.91 h, 800 mg/m^3, duration: 95 min	24.1
2.926 h, 500 mg/m^3, duration: 95 min	4.13
3.568 h, 800 mg/m^3, duration: 95 min	21
3.582 h, 200 mg/m^3, duration: 95 min	0.714
3.588 h, 500 mg/m^3, duration: 95 min	3.38
4.567 h, 800 mg/m^3, duration: 95 min	15.5
4.569 h, 200 mg/m^3, duration: 95 min	0.695
4.577 h, 500 mg/m^3, duration: 95 min	3.05
6.023 h, 800 mg/m^3, duration: 95 min	11.1
6.027 h, 500 mg/m^3, duration: 95 min	2.51
7.481 h, 800 mg/m^3, duration: 95 min	9.81
32 min, 200 mg/m^3, duration: 95 min	1.46
34 s, 500 mg/m^3, duration: 95 min	15.9
79 s, 200 mg/m^3, duration: 95 min	2.24

rat [7], dosed: pyrene, male, Wistar, radiolabel, during exposure
Conditions	concentration in blood [mg/L]
-28 s, 800 mg/m^3, duration: 95 min	40.7
-1.353 h, 200 mg/m^3, duration: 95 min	0.659
-1.349 h, 500 mg/m^3, duration: 95 min	2.48
-1.122 h, 500 mg/m^3, duration: 95 min	6.67
-1.119 h, 800 mg/m^3, duration: 95 min	8.21
-1.09 h, 200 mg/m^3, duration: 95 min	1.4
-0.7764 h, 800 mg/m^3, duration: 95 min	19.9
-0.7622 h, 200 mg/m^3, duration: 95 min	2.04
-0.7591 h, 500 mg/m^3, duration: 95 min	10.2
-0.4362 h, 800 mg/m^3, duration: 95 min	29.2
-0.434 h, 200 mg/m^3, duration: 95 min	2.25
-0.4242 h, 500 mg/m^3, duration: 95 min	12.7

ClC(Cl)Cl [chloroform]
rat [7], dosed: chloroform, 100 ppm, duration: 360 min
Conditions	concentration in blood [µg/g]
0.4971 h	0.55
2.006 h	0.151

rat [7], dosed: chloroform, 100 ppm, duration: 360 min, during exposure
Conditions	concentration in blood [µg/g]
-31 s	1.02
-5.747 h	0.18
-5.503 h	1.05
-4.997 h	1.05
-3 h	1.25

CC(C)(O)CC(=O)O [3-hydroxy-3-methyl butyrate]
rat [8]
Conditions	amount in urine
6.001 h	0.652
12.07 h	0.695
18.1 h	0.787
24.1 h	0.425
30 h	0.178
36.09 h	0.517
42.12 h	0.736
48.11 h	0.23

O=C[O-] [formate]
rat [2], dosed: methanol, 100 mg/kg, iv, male, CDF(F344)/CrlBR
Conditions	concentration in blood [µg/mL]
0.1321 h	3.24
0.4419 h	3.23
0.9757 h	3.13
1.457 h	3.58
1.923 h	2.56
2.94 h	2.07
4.456 h	1.03
5.99 h	0.0739
7.984 h	1.33
119 s	0.74

O=C(O)C(=O)O [Oxalic acid]
concentration in urine [µg/mL]
Conditions	0 h	2 h	4 h	8 h	24 h	48 h
Rat [9]	53.4	–	133	–	68	72.6
Rat [11]	63.6	78.1	108	98.2	103	224
Rat [12]	63	–	–	71.1	99.3	133
Rat [13]	63.8	26.2	–	–	88.7	130

concentration in urine [µg/mL], Rat [10]
Conditions	0 h	4 h	8 h	24 h	48 h
40 mg/kg	74.6	52.7	63.5	89.1	116
100 mg/kg	64.8	105	–	108	154

ClC(Cl)(Cl)Cl [carbon tetrachloride]
concentration in blood [mg/L], rat [7], dosed: carbon tetrachloride, duration: 120 min
Conditions	100 ppm	1000 ppm
0.1277 h	0.401	4.51
0.2902 h	0.401	–
0.305 h	–	4.27
0.4232 h	0.34	–
0.4675 h	–	4.51
0.6891 h	0.24	–
0.7039 h	–	4.75
0.9551 h	0.24	–
0.9698 h	–	3.67
1.457 h	0.24	–
1.472 h	–	2.64
1.96 h	–	2.86
1.975 h	0.14	–
2.462 h	0.14	1.02
2.965 h	0.14	1.06
3.954 h	0.0401	–
3.969 h	–	0.761
4.944 h	0.0401	–
4.974 h	–	0.701
5.979 h	0.02	–
5.993 h	–	0.441
7.013 h	–	0.22
7.988 h	–	0.22
8.993 h	–	0.24
9.983 h	–	0.16
194 s	–	6.31
247 s	0.501	5.19

rat [7], dosed: carbon tetrachloride, duration: 120 min, during exposure
Conditions	concentration in blood [mg/L]
-179 s, 1000 ppm	11.2
-125 s, 100 ppm	0.681
-1.941 h, 1000 ppm	5.69
-1.867 h, 1000 ppm	7.11
-1.852 h, 100 ppm	0.441
-1.793 h, 100 ppm	0.601
-1.69 h, 100 ppm	0.741
-1.675 h, 1000 ppm	7.55
-1.527 h, 100 ppm	0.481
-1.498 h, 1000 ppm	6.17
-1.276 h, 1000 ppm	7.51
-1.261 h, 100 ppm	0.421
-1.054 h, 1000 ppm	6.93
-1.025 h, 100 ppm	0.561
-0.8032 h, 100 ppm	0.601
-0.7884 h, 1000 ppm	7.73
-0.5668 h, 1000 ppm	8.19
-0.5372 h, 100 ppm	0.461
-0.3008 h, 100 ppm	0.881
-0.2861 h, 1000 ppm	10

CCc1ccccc1 [ethylbenzene]
human [14]
Conditions	concentration in blood [mg/L]
0.4921 h	0.254
0.9902 h	0.197

human [14], during exposure
Conditions	concentration in blood [mg/L]
-1.491 h	0.518
-0.514 h	0.497

rat [2], dosed: ethylbenzene, 50 ppm, inhalation, duration: 4 hr
Conditions	concentration in blood [µg/mL]
0.4948 h	0.531
0.9897 h	0.315
1.498 h	0.193
1.993 h	0.146
272 s	0.821

C=CC#N [acrylonitrile]
rat [2], dosed: acrylonitrile, inhalation, duration: 3 hr, male, Sprague-Dawley
Conditions	concentration in blood [µg/mL]
0.103 h, 186 ppm	0.329
0.1717 h, 291 ppm	0.588
0.1772 h, 186 ppm	0.25
0.1774 h, 254 ppm	0.263
0.2565 h, 291 ppm	0.287
0.2613 h, 254 ppm	0.235
0.2676 h, 186 ppm	0.115
90 s, 254 ppm	1.64
94 s, 291 ppm	1.96
110 s, 186 ppm	0.911
337 s, 291 ppm	0.926
345 s, 254 ppm	0.473

rat [2], dosed: acrylonitrile, iv, male, Fisher 344 CDF(F344)/CrlBR
Conditions	concentration in blood [µg/mL]
0.1675 h, 84 mg/kg	28.2
0.1682 h, 3.4 mg/kg	0.74
0.1683 h, 55 mg/kg	27.2
0.1717 h, 47 mg/kg	13.4
0.2068 h, 55 mg/kg	21
0.208 h, 3.4 mg/kg	0.43
0.2102 h, 47 mg/kg	11.8
0.2128 h, 84 mg/kg	27.3
0.2495 h, 3.4 mg/kg	0.259
0.2506 h, 55 mg/kg	17.4
0.2512 h, 84 mg/kg	22.4
0.2575 h, 47 mg/kg	10.9
0.5008 h, 55 mg/kg	6.77
0.5014 h, 3.4 mg/kg	0.14
0.5026 h, 47 mg/kg	3.04
0.5056 h, 84 mg/kg	11.3
0.6636 h, 55 mg/kg	3.1
0.6706 h, 47 mg/kg	1.6
0.6711 h, 84 mg/kg	6.7
0.9964 h, 55 mg/kg	0.393
1.005 h, 47 mg/kg	0.287
1.006 h, 84 mg/kg	1.59
1.248 h, 55 mg/kg	0.396
1.25 h, 47 mg/kg	0.244
1.25 h, 84 mg/kg	0.532
182 s, 3.4 mg/kg	4.95
183 s, 55 mg/kg	71.4
188 s, 84 mg/kg	156
196 s, 47 mg/kg	52.8
303 s, 55 mg/kg	47.2
306 s, 3.4 mg/kg	3.11
307 s, 84 mg/kg	88.3
309 s, 47 mg/kg	38.1

CC(C)(O)CC(=O)O [3-hydroxy-3-methyl-butyrate]
human [15]
Conditions	amount in urine
6.255 h	52.2
12.14 h	81.7
18.19 h	45.7
24.05 h	43.6
30.19 h	32.9
36.26 h	24.2
42.12 h	11.1
48.2 h	19.7
305 s	19.7
